Calls of active or inactive are those of the source.
Tests used:
PC-12 [1] = assay: Cytoprotection activity against 6-OHDA-induced cytotoxicity in rat PC12 cells assessed as cell viability at 20 uM pre-incubated for 24 hrs before 6-OHDA exposure for 12 hrs by MTT assay; type: functional, cell-based
PC-12 [2] = assay: Induction of antioxidant genes expression in rat PC12 cells assessed as increase in Trx1 mRNA level at 20 uM incubated for 3 hrs by qRT-PCR method; type: functional, cell-based
Procedure, shortened: (§1)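 PC12 cells, 1×10^6 per 60-mm dish, 1 day, then 20 μM compound for 0, 3, 6 and 12 h; total RNA isolated, quantified by 260/280 absorbance; mRNA by real-time RT-PCR normalized to GAPDH; mean ± SD of three independent experiments versus 0 h.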

PC-12 [3] = assay: Cytoprotection activity against 6-OHDA-induced oxidative stress in rat PC12 cells assessed as TrxR1 activity at pre-incubated for 24 hrs before 6-OHDA exposure for 12 hrs by Escherichia coli Trx based assay; type: functional, cell-based
Procedure, shortened: (§2)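 Cellular TrxR activity: extract with 20 μg protein incubated 30 min at 37 °C in 100 mM Tris-HCl pH 7.4 containing 0.3 mM insulin, 660 μM NADPH, 3 mM EDTA, 4 μM E. coli Trx; stopped with 1 mM DTNB in 6 M guanidine-HCl pH 8.0; A412 minus Trx-free blank; % of DMSO control.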

PC-12 [4] = assay: Induction of antioxidant genes expression in rat PC12 cells assessed as increase in TrxR1 mRNA level at 20 uM incubated for 3 hrs by qRT-PCR method; type: functional, cell-based
Procedure, shortened: (§3)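 PC12 cells (1×10^6 per 60-mm dish) seeded 1 day, then exposed to 20 μM compound for 0, 3, 6 and 12 h. Total RNA isolated and quantified by 260/280 absorbance. Transcripts measured by qRT-PCR, normalized to GAPDH internal control, compared against 0 h control. Means ± SD of three independent experiments.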

PC-12 [5] = assay: Cytoprotection activity against 6-OHDA-induced oxidative stress in rat PC12 cells assessed as reduction in ROS generation at 10 and 20 uM pre-incubated for 24 hrs before 6-OHDA exposure for 5 hrs by DCFH-DA dye based fluorescent microscopy; type: functional, cell-based
PC-12 [6] = assay: Induction of antioxidant defense system in rat PC12 cells assessed as increase in Trx activity level incubated for 24 hrs by recombinant rat TrxR1 based assay; type: functional, cell-based
Procedure, shortened: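 Cellular Trx activity: extract with 20 μg protein incubated 30 min at 37 °C in 100 mM Tris-HCl pH 7.4 with 0.3 mM insulin, 660 μM NADPH, 3 mM EDTA, 60 nM recombinant rat TrxR1; stopped with 1 mM DTNB in 6 M guanidine-HCl pH 8.0; A412 minus TrxR-free blank; % of DMSO control.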

PC-12 [7] = assay: Induction of antioxidant genes expression in rat PC12 cells assessed as increase in TrxR1 mRNA level at 20 uM incubated for 6 hrs by qRT-PCR method; type: functional, cell-based; procedure, shortened: as §3
PC-12 [8] = assay: Induction of antioxidant genes expression in rat PC12 cells assessed as increase in GCLC mRNA level at 20 uM incubated for 6 hrs by qRT-PCR method; type: functional, cell-based; procedure, shortened: as §1
PC-12 [9] = assay: Cytoprotection activity against H2O2-induced apoptosis in rat PC12 cells assessed as reduction in caspase-3 activation at 10 and 20 uM pre-incubated for 24 hrs before H2O2 exposure for 24 hrs by colorimetric assay; type: functional, cell-based
Procedure, shortened: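 Lysed in RIPA buffer (pH 7.5), protein by Bradford; caspase-3 measured colorimetrically with Ac-DEVD-pNA substrate, expressed as % of control; mean ± SD, three independent experiments.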

PC-12 [10] = assay: Induction of antioxidant genes expression in rat PC12 cells assessed as increase in NQO1 mRNA level at 20 uM incubated for 6 hrs by qRT-PCR method; type: functional, cell-based; procedure, shortened: as §1
PC-12 [11] = assay: Induction of antioxidant genes expression in rat PC12 cells assessed as increase in Trx1 mRNA level at 20 uM incubated for 12 hrs by qRT-PCR method; type: functional, cell-based; procedure, shortened: as §1
PC-12 [12] = assay: Cytoprotection activity against H2O2-induced cytotoxicity in rat PC12 cells assessed as cell viability at 10 and 20 uM pre-incubated for 24 hrs before H2O2 exposure for 12 hrs by LDH release assay; type: functional, cell-based
PC-12 [13] = assay: Cytoprotection activity against H2O2-induced oxidative stress in rat PC12 cells assessed as reduction in ROS generation at 10 and 20 uM pre-incubated for 24 hrs before H2O2 exposure for 5 hrs by DCFH-DA dye based fluorescent microscopy; type: functional, cell-based
PC-12 [14] = assay: Cytoprotection activity against 6-OHDA-induced apoptosis in rat PC12 cells assessed as reduction in apoptotic nuclei levels at 10 and 20 uM pre-incubated for 24 hrs before 6-OHDA exposure for 5 hrs by Hoechst 33342 staining based fluorescent microscopy; type: functional, cell-based
Procedure, shortened: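 PC12 cells seeded 2×10^5/well, grown 1 day, pretreated with compound 24 h, then medium replaced with fresh medium containing 200 μM 6-OHDA or 500 μM H2O2 for 5 h; Hoechst 33342 added at 5 μg/mL final; condensed, brightly fluorescent nuclei counted as apoptotic under fluorescence microscopy.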

[15] = target: T1, Nuclear factor erythroid 2-related factor 2 (Rattus norvegicus) (UniProt O54968); assay: Induction of Nrf2-mediated antioxidant genes expression in rat PC12 cells assessed as increase in HO1 protein expression at 10 and 20 uM incubated for 20 hrs by Western blotting method; type: cell-based; details: PC-12
T1 sequence (whole entry): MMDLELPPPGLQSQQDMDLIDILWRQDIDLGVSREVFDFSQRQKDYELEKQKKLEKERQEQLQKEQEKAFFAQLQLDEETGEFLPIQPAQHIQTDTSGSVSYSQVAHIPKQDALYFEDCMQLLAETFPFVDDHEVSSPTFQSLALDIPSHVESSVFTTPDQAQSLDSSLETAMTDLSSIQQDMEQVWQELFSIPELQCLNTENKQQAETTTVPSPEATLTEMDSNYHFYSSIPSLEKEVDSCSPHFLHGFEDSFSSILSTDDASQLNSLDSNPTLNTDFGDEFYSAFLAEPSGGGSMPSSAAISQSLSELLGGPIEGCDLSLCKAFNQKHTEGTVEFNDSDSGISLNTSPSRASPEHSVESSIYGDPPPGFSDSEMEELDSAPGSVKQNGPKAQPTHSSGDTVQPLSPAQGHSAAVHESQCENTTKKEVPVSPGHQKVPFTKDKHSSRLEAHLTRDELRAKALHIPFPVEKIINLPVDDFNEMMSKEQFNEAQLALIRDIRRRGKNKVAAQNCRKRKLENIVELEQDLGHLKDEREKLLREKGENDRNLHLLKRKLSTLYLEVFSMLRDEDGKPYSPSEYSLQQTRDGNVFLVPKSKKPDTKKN

PC-12 [16] = assay: Cytoprotection activity against H2O2-induced oxidative stress in rat PC12 cells assessed as TrxR1 activity at pre-incubated for 24 hrs before H2O2 exposure for 12 hrs by Escherichia coli Trx based assay; type: functional, cell-based; procedure, shortened: as §2
PC-12 [17] = assay: Induction of total Nrf2 protein expression in rat PC12 cells at 20 uM incubated for 2 to 8 hrs by Western blotting method; type: functional, cell-based
Procedure, shortened: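 Seeded at 1×10^6 cells per 60-mm dish for 24 h, PC12 cells were treated with 20 μM compound for 0, 2, 4 and 8 h. Whole-cell, cytosolic and nuclear protein extracts were then prepared and Nrf2 probed by Western blot.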

Measured: Activity

COc1ccc(/C=C/C(=O)N2CCCC2=O)cc1
active: PC-12 [1] | PC-12 [2] | PC-12 [3] | PC-12 [4] | PC-12 [5] Dose-dependent effect | PC-12 [6] | PC-12 [7] | PC-12 [8] | PC-12 [9] Dose-dependent effect | PC-12 [10] | PC-12 [11] | PC-12 [12] | PC-12 [13] Dose-dependent effect | PC-12 [14] | [15] | PC-12 [16] | PC-12 [17]

COc1cc(/C=C/C(=O)N2CCCCC2=O)cc(OC)c1OC
active: PC-12 [1] | PC-12 [2] | PC-12 [3] | PC-12 [4] | PC-12 [5] Dose-dependent effect | PC-12 [6] | PC-12 [7] | PC-12 [8] | PC-12 [9] Dose-dependent effect | PC-12 [10] | PC-12 [11] | PC-12 [12] | PC-12 [13] Dose-dependent effect | PC-12 [14] | [15] | PC-12 [16] | PC-12 [17]

Reference: ChEMBL document CHEMBL3580644, “Synthesis of piperlongumine analogues and discovery of nuclear factor erythroid 2-related factor 2 (Nrf2) activators as potential neuroprotective agents” (J Med Chem, 2015)
